Format in all cases: functional
One test has as its system Measles morbillivirus. The experiment in a line: Inhibition of Measles virus induced cytopathicity in vero cells. For orientation: Damage to the host cells serves as the signal in cytopathic effect assays.
A further test has as its system Sindbis virus. Description: Inhibition of Sindbis virus induced cytopathicity in vero cells.
Test [1] deals with Vesicular stomatitis virus. Description: Inhibition of Vesicular stomatitis virus induced cytopathicity in BS-C-1 cells. In a few lines: (§1)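 Vesicular stomatitis virus was inoculated at 100 CCID50 (100× the dose infecting 50% of cells) in each cell type: human embryonic skin-muscle fibroblasts, LR-strain trisomy-21 fibroblasts, HEp-2, CV-1, BS-C-1, Balb/3T3, RK13, human kidney, HeLa and Vero. CPE was read at 1–2 days in every cell type, once complete in untreated infected controls. The MIC is the concentration giving a 50% reduction in cytopathogenicity.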

Test [2] concerns Vesicular stomatitis virus. Description: Inhibition of Vesicular stomatitis virus induced cytopathicity in PRK cells.
A further test concerns Poliovirus 1. Description: Inhibition of polio virus 1 induced cytopathicity in HeLa cells. The conditions noted are these: Enterovirus C.
Test [3] deals with Vesicular stomatitis virus. The experiment in a line: Inhibition of Vesicular stomatitis virus induced cytopathicity in RK13 cells. The method in brief: as §1
Test [4] relates to HK. Description: Minimum inhibitory concentration which is required to reduce virus-induced cytopathogenicity by 50% against Vesicular stomatitis virus in human kidney. In a few lines:
as §1

Test [5] relates to Vesicular stomatitis virus. The experiment in a line: Inhibition of Vesicular stomatitis virus induced cytopathicity in HeLa cells. The method in brief: as §1
For a further test, the system named is Coxsackievirus B4. The experiment in a line: Inhibition of Coxsackie B4 virus induced cytopathicity in HeLa cells. The note with it: Enterovirus B.
The test system of test [6] is Vesicular stomatitis virus. The experiment in a line: Inhibition of Vesicular stomatitis virus induced cytopathicity in HEp-2 cells. The method in brief: as §1
A further test has as its system Vaccinia virus. Description: Inhibition of Vaccinia virus induced cytopathicity in PRK cells. The conditions noted are these: Orthopoxvirus vaccinia.
The subject of test [7] is Vesicular stomatitis virus. The experiment in a line: Inhibition of Vesicular stomatitis virus induced cytopathicity in CV-1 cells. The method in brief: as §1
The next test concerns Vero. Description: Cytotoxic concentration against Vero cells. The conditions noted are these: Chlorocebus sabaeus. The method in brief:
(§2)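 Uninfected cells were incubated with compound for the same duration as the matching antiviral assay. The minimum cytotoxic concentration is the lowest one causing a microscopically detectable change in normal cell morphology.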

A further test deals with Human respirovirus 3. The experiment in a line: Inhibition of parainfluenza virus-3 induced cytopathicity in vero cells.
The test system of a further test is Human alphaherpesvirus 1. Description: Inhibition of HSV-1 induced cytopathicity in PRK cells.
Test [8] has as its system Vesicular stomatitis virus. Description: Inhibition of Vesicular stomatitis virus induced cytopathicity in E6SM cells. The method in brief: as §1
Test [9] has as its system Vesicular stomatitis virus. Description: Inhibition of Vesicular stomatitis virus induced cytopathicity in T-21 cells. In a few lines: as §1
Test [10] concerns Vesicular stomatitis virus. Description: Inhibition of Vesicular stomatitis virus induced cytopathicity in Vero cells. The method in brief:
as §1

The next test relates to HeLa. The experiment in a line: Cytotoxic concentration against HeLa cells. The note with it: Homo sapiens. The method in brief: as §2
The subject of a further test is PRK. The experiment in a line: Cytotoxic concentration against PRK cells. The note with it: Oryctolagus cuniculus. The method in brief: as §2
Test [11] deals with Vesicular stomatitis virus. Description: Inhibition of Vesicular stomatitis virus induced cytopathicity in BALB/3T3 cells. The conditions noted are these: in Mus musculus. In a few lines:
as §1

The subject of test [12] is Mammalian orthoreovirus 1. The experiment in a line: Inhibition of Reo virus-1 induced cytopathicity in vero cells.
The species named for test [13] is Oryctolagus cuniculus. Description: Inhibitory effects on DNA, RNA, and Protein synthesis in rabbit kidney cells was evaluated for incorporation of [5-3H]-Urd. The conditions noted are these: read-out: ID50 (the source's name).
Test [14] relates to HK. The experiment in a line: Minimum inhibitory concentration which is required to reduce virus-induced cytopathogenicity by 50% against Vesicular stomatitis virus in human kidney (HK) cells. In a few lines:
as §1

The species entered for test [15] is Oryctolagus cuniculus. Description: Inhibitory effects on DNA, RNA, and Protein synthesis in rabbit kidney cells was evaluated for incorporation of [4,5-3H]leucine. The conditions noted are these: read-out: ID50 (the source's name).
The species named for test [16] is Oryctolagus cuniculus. The experiment in a line: Inhibitory effects on DNA, RNA, and Protein synthesis in rabbit kidney cells was evaluated for incorporation of [methyl-3H]dThd]. The note with it: read-out: ID50 (the source's name).
Test [17] relates to HK. Description: Minimum inhibitory concentration which is required to reduce virus-induced cytopathogenicity by 50% against Vesicular stomatitis virus in human kidney,. In a few lines:
as §1

Values after ≈ are worked out from the molar mass of the structure shown.

`CCCCCCCCOC(=O)C(O)Cn1cnc2c(N)ncnc21` (stereo not given): the MIC was 70 µg/mL (≈ 209 µM) in the test on Measles morbillivirus; 30 µg/mL (≈ 89.4 µM) against Sindbis virus; > 100 µg/mL in test [1]; 7 µg/mL (≈ 20.9 µM) in test [2]; > 100 µg/mL in the test with Poliovirus 1; 30 µg/mL (≈ 89.4 µM) in [3]. The MIC in the test with HK [4] was 15 µg/mL (≈ 44.7 µM); in test [5], 1 µg/mL (≈ 2.98 µM); against Coxsackievirus B4, > 100 µg/mL; in test [6], 2 µg/mL (≈ 5.96 µM); in the test on Vaccinia virus, 7 µg/mL (≈ 20.9 µM); in test [7], > 100 µg/mL. Further, the MIC is 15 µg/mL (≈ 44.7 µM) against Human respirovirus 3; > 100 µg/mL in the test with Human alphaherpesvirus 1; 7 µg/mL (≈ 20.9 µM) in test [8]; 0.5 µg/mL (≈ 1.49 µM) in test [9]; 100 µg/mL (≈ 298 µM) in test [10]; 100 µg/mL (≈ 298 µM) in test [11]. Besides, the MIC in [12] is 7 µg/mL (≈ 20.9 µM). For the same compound, the MCC in the test on Vero turned out to be 200 µg/mL; with HeLa, 100 µg/mL; in the test on PRK, 100 µg/mL.

Regarding `COC(=O)C(O)Cn1cnc2c(N)ncnc21` (stereo not given), the MIC in the test with Measles morbillivirus was 40 µg/mL (≈ 169 µM); against Sindbis virus, > 400 µg/mL; in test [1], 150 µg/mL (≈ 632 µM); in test [2], 3 µg/mL (≈ 12.6 µM); in the test with Poliovirus 1, > 400 µg/mL; in test [3], 1 µg/mL (≈ 4.22 µM). Also, the MIC in [5] was 70 µg/mL (≈ 295 µM); with Coxsackievirus B4, > 400 µg/mL; in [6], 3 µg/mL (≈ 12.6 µM); against Vaccinia virus, 7 µg/mL (≈ 29.5 µM); in the test with Human respirovirus 3, 20 µg/mL (≈ 84.3 µM); against HK [14], > 400 µg/mL. Also, the MIC in the test with Human alphaherpesvirus 1 was > 400 µg/mL; in [8], 30 µg/mL (≈ 126 µM); in test [10], > 400 µg/mL; in test [11], 300 µg/mL (≈ 1260 µM); in [12] it was 200 µg/mL (≈ 843 µM). The IC50 in the test listed under Oryctolagus cuniculus [13] was 350 µg/mL (≈ 1480 µM); in the test listed under Oryctolagus cuniculus [15], > 400 µg/mL; in the test filed under Oryctolagus cuniculus [16], > 400 µg/mL. The MCC with Vero, in the test on HeLa and in the test on PRK was > 400 µg/mL throughout.

With `CCCCCOC(=O)C(O)Cn1cnc2c(N)ncnc21` (stereo not given), the MIC with Measles morbillivirus is 70 µg/mL (≈ 239 µM); in the test with Sindbis virus it was 200 µg/mL (≈ 682 µM); in test [1], 100 µg/mL (≈ 341 µM); in test [2] it was 10 µg/mL (≈ 34.1 µM); in the test on Poliovirus 1, > 400 µg/mL; in test [3] it was 100 µg/mL (≈ 341 µM). Moreover, the MIC was 10 µg/mL (≈ 34.1 µM) in [5]; > 400 µg/mL in the test on Coxsackievirus B4; 2 µg/mL (≈ 6.82 µM) in test [6]; 70 µg/mL (≈ 239 µM) against Vaccinia virus; 300 µg/mL (≈ 1020 µM) in test [7]; 70 µg/mL (≈ 239 µM) in the test with Human respirovirus 3. For the same compound, the MIC with Human alphaherpesvirus 1 was > 200 µg/mL; in test [8], 3 µg/mL (≈ 10.2 µM); in test [9], 1 µg/mL (≈ 3.41 µM); in test [10] it was 20 µg/mL (≈ 68.2 µM); against HK [17], 20 µg/mL (≈ 68.2 µM); in test [11], > 200 µg/mL. In addition, the MIC in [12] was found to be 30 µg/mL (≈ 102 µM). Moreover, the values for the IC50 in the test listed under Oryctolagus cuniculus [13], in the test listed under Oryctolagus cuniculus [15] and in the test listed under Oryctolagus cuniculus [16] were 21 µg/mL (≈ 71.6 µM), 215 µg/mL (≈ 733 µM) and 151 µg/mL (≈ 515 µM), respectively. Also, the figures for the MCC with Vero, with HeLa and in the test with PRK were 200 µg/mL, > 400 µg/mL and 200 µg/mL, respectively.
